Results: ChEMBL document CHEMBL1800017, “Resorcylic acid lactones with cytotoxic and NF-κB inhibitory activities and their structure-activity relationships” (J Nat Prod, 2011)
Calls of active or inactive are those of the source. No cut-off for these calls is given here.

Key:
HT-29 [1] = experiment: Cytotoxicity against human HT-29 cells after 72 hrs by MTS assay; type: functional, cell-based; conditions: HT-29, 72 h
How it was run: (§1)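 Cells were grown in RPMI 1640 with 10% FBS, penicillin and streptomycin. They were plated at 2500 (HT-29) or 5000 (MDA-MB-435) cells/well and preincubated 16 h at 37 °C in 5% CO2. Test substance was added at final 25, 5, 1, 0.2 and 0.04 µg/mL for 72 h. Read-out was MTS. IC50 is the concentration giving 50% reduction in proliferation versus untreated controls.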

MDA-MB-435 = experiment: Cytotoxicity against human MDA-MB-435 cells after 72 hrs by MTS assay; type: functional, cell-based; conditions: MDA-MB-435, 72 h; how it was run: as §1
SF-268 = experiment: Cytotoxicity against human SF268 cells after 72 hrs by MTS assay; type: functional, cell-based
How it was run: (§2)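 Continuous 72 h exposure with MTS read-out. IC50 is the concentration reducing cellular proliferation by 50% relative to untreated controls.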

NCI-H460 = experiment: Cytotoxicity against human H460 cells after 72 hrs by MTS assay; type: functional, cell-based; how it was run: as §2
MCF7 = experiment: Cytotoxicity against human MCF7 cells after 72 hrs by MTS assay; type: functional, cell-based; conditions: MCF7, 72 h; how it was run: as §2
[2] = system: Mycolicibacterium smegmatis; experiment: Antimicrobial activity against Mycobacterium smegmatis by agar plate diffusion assay; type: functional
How it was run: (§3)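 Agar plate diffusion. Overnight cultures of each organism were seeded into molten LB or Middlebrook 7H9 medium with 1% glycerol and 1.5% agar, held at 50 °C, and poured as plates. Samples in 10 µL MeOH were spotted onto the surface and tested up to 500 µg/mL. Positive controls were penicillin G, novobiocin and streptomycin. Plates were incubated overnight at 37 °C.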

Bacillus subtilis = experiment: Antimicrobial activity against Bacillus subtilis by agar plate diffusion assay; type: functional; how it was run: as §3
Transcription factor p65 = Transcription factor p65 (Homo sapiens, UniProt Q04206); experiment: Inhibition of NFkappa p65 isolated from nuclear extract of human HeLa cells by ELISA; type: cell-free
Escherichia coli [3] = experiment: Antimicrobial activity against Escherichia coli by agar plate diffusion assay; type: functional; how it was run: as §3
Staphylococcus aureus = experiment: Antimicrobial activity against Staphylococcus aureus by agar plate diffusion assay; type: functional; how it was run: as §3
HT-29 [4] = experiment: Inhibition of mitochondrial membrane potential in human HT-29 cells using JC1 dye staining by fluorescence plate reader assay; type: functional, cell-based
How it was run: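 HT-29 cells exposed to a range of test concentrations, then loaded with JC-1 dye and washed to remove unbound stain. Fluorescence read for monomers (ex 485/em 530 nm, apoptotic) and aggregates (ex 560/em 595 nm, healthy). Staurosporine positive control. Triplicate measurements, at least two independent experiments; IC50 reported.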

Escherichia coli [5] = experiment: Antimicrobial activity against Escherichia coli at 100 ug/mL by agar plate diffusion assay; type: functional, organism-based
How it was run: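 Agar plate diffusion: overnight E. coli culture seeded into molten LB or Middlebrook 7H9 medium with 1% glycerol and 1.5% agar, held at 50 °C, then poured as assay plates. Samples dissolved in 10 µL MeOH were applied to the plate surface, and controls were treated the same way. Plates were incubated overnight at 37 °C.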

Chain of Transcription factor p65 (Q04206 whole entry, the tested form may be a part): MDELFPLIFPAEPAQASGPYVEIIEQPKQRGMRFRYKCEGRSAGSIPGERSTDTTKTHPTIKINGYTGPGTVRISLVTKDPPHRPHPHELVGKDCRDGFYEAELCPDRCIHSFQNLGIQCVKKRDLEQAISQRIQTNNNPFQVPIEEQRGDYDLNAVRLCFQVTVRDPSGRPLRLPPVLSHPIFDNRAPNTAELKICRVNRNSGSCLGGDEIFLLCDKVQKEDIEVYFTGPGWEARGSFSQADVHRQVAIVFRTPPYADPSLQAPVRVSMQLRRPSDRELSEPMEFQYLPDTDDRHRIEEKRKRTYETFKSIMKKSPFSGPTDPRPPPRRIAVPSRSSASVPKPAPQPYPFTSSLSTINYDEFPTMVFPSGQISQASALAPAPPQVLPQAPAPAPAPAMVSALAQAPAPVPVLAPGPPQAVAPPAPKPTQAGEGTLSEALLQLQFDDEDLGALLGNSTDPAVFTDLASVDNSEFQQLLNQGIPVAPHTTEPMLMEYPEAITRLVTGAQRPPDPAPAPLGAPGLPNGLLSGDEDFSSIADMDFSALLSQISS

Row | SMILES | IC50 (HT-29 [1]) [µM] | IC50 (MDA-MB-435) [µM] | IC50 (MCF7) [µM] | MIC [2] [µg/mL] | IC50 (Transcription factor p65) [µM] | IC50 (SF-268; Homo sapiens, SF-268, 72 h) [µM] | IC50 (NCI-H460; Homo sapiens, NCI-H460, 72 h) [µM] | further results
1 | COC(=O)[C@H]1[C@@H](O)[C@@]2(O)c3c(OC)cc(O[C@@H]4O[C@@H]([C@H](O)CO)CO[C@H]4OC)cc3O[C@@]2(c2ccc(OC)cc2)[C@@H]1c1ccccc1 [SILVESTROL] | 0.004 | 0.006 |  |  |  |  |  | 
2 | C[C@H]1CCC[C@@H](O)CCCCCc2cc(O)cc(O)c2C(=O)O1 (stereo in doubt; 12) [TALERANOL] |  |  |  |  |  |  |  | IC50 (SF-268; sf-268): > 25 µM; IC50 (NCI-H460; nci-h460): 9.5 µM
3 | COc1cc(O)c2c(c1)/C=C/C[C@H](O)[C@H](O)C(=O)CCC[C@H](C)OC2=O | > 50 | > 50 | > 50 | > 500 | > 50 | > 50 | > 25 | MIC (Bacillus subtilis): > 500 µg/mL; MIC (Escherichia coli [3]): > 500 µg/mL; MIC (Staphylococcus aureus): > 500 µg/mL
4 | C[C@H]1CCCC(=O)CCC/C=C/c2cc(O)cc(O)c2C(=O)O1 [ZEARALENONE] |  |  | > 25 |  |  | > 50 | > 25 | 
5 | COc1cc(O)c2c(c1)[C@H]1O[C@@H]1C[C@H](O)[C@H](O)C(=O)/C=C\C[C@H](C)OC2=O [HYPOTHEMYCIN] |  |  | 16.3 |  |  | 12.7 | 4.3 | 
6 | CN[C@@H]1C[C@H]2O[C@@](C)([C@@H]1OC)n1c3ccccc3c3c4c(c5c6ccccc6n2c5c31)C(=O)NC4 [STAUROSPORINE] |  |  |  |  |  |  |  | IC50 (HT-29 [4]): 0.0025 µM
7 | COc1cc(O)c2c(c1)/C=C/C[C@H](O)[C@H](O)C(=O)/C=C/C[C@H](C)OC2=O | 4.4 | 5.5 | 4.9 | > 500 | 11.5 | 5.6 |  | MIC (Staphylococcus aureus): > 500 µg/mL
8 | C[C@H]1CCC[C@H](O)CCCCCc2cc(O)cc(O)c2C(=O)O1 [ZERANOL] |  |  | > 50 |  |  | > 50 | > 50 | 
9 | C[C@H]1CCCC(=O)CCCCCc2cc(O)cc(O)c2C(=O)O1 [ZEARALANONE] |  |  | > 25 |  |  | > 50 | > 25 | 
10 | COc1cc(O)c2c(c1)/C=C/C[C@H](O)[C@H](O)[C@@H](O)/C=C/C[C@H](C)OC2=O [ZEAENOL] | > 25 | > 25 | > 100 | > 500 | > 50 | > 100 | > 100 | MIC (Escherichia coli [3]): > 500 µg/mL
11 | CC[C@@]1(O)C(=O)OCc2c1cc1n(c2=O)Cc2cc3ccccc3nc2-1 [CAMPTOTHECIN] |  |  | 0.07 |  |  | 0.04 | < 0.01 | 
12 | C[C@H]1C/C=C\C(=O)[C@@H](O)[C@@H](O)C/C=C/c2cc(O)cc(O)c2C(=O)O1 | 11.5 | 15.8 | 10.3 | > 500 | 0.75 | 8.9 | 4.1 | MIC (Bacillus subtilis): > 500 µg/mL; MIC (Escherichia coli [3]): > 500 µg/mL; MIC (Staphylococcus aureus): > 500 µg/mL
13 | CC1(C)S[C@@H]2[C@H](NC(=O)Cc3ccccc3)C(=O)N2[C@H]1C(=O)O |  |  |  |  |  |  |  | inhibition (Escherichia coli [5]): Active
14 | COc1cc(O)c2c(c1)/C=C/C[C@H](O)[C@H](O)C(=O)/C=C\C[C@H](C)OC2=O | 3.6 | 3.3 | 3.8 | > 500 | 0.25 | 5.1 | 1.2 | MIC (Bacillus subtilis): > 500 µg/mL; MIC (Escherichia coli [3]): > 500 µg/mL
15 | C[C@H]1CCC[C@@H](O)CCCCCc2cc(O)cc(O)c2C(=O)O1 (stereo in doubt; 10) [TALERANOL] |  |  | > 25 |  |  | > 50 | 15.4 | 
16 | COc1cc(O)c2c(c1)/C=C/C[C@H](O)[C@H](O)[C@H](O)/C=C/C[C@H](C)OC2=O | > 25 | > 25 | > 100 | > 500 | > 50 | > 100 | > 100 | MIC (Bacillus subtilis): > 500 µg/mL; MIC (Staphylococcus aureus): > 500 µg/mL
